Test results: ChEMBL document CHEMBL4765448, “Multiple biological active 4-aminopyrazoles containing trifluoromethyl and their 4-nitroso-precursors: Synthesis and evaluation” (Eur J Med Chem, 2020)
In brackets after ≈: the same amount, converted by molar mass. Activity calls are given as the source filed them. The calls are words filed in the database; no cut-off is given here.

Experiments:
Rattus norvegicus [1] = test: Antiinflammatory activity in rat model of carrageenan-induced paw edema assessed as inhibition of hind paw swelling at 15 mg/kg, ip measured after 1 hr relative to control; assay type: functional
Rattus norvegicus [2] = test: Analgesic activity in rat assessed as prolongation of latency period at 15 mg/kg, ip measured after 1 hr by hot-plate test relative to control; assay type: functional
Outline: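 Hot-plate test in rats. Compounds were given by intraperitoneal injection. Latency was read at 1 h and, for some compounds, also at 2 h after dosing. Results are expressed as % prolongation of the latent period versus vehicle-treated control. Significance was given as p-values.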

Rattus norvegicus [3] = test: Antiinflammatory activity in rat model of carrageenan-induced paw edema assessed as inhibition of hind paw swelling at 15 mg/kg, ip measured after 3 hrs relative to control; assay type: functional
NHDF = test: Cytotoxicity against HDF cells; assay type: cell-based, Homo sapiens
[4] = Selectivity index, ratio of IC50 for HDF cells to IC50 for human HeLa cells; assay type: toxicity; conditions: HDF cells versus HeLa cells, read-out: Ratio IC50
HeLa = test: Cytotoxicity against human HeLa cells; assay type: functional, cell-based; conditions: for IC50: Homo sapiens, HeLa, read-out: IC50
Erythrocyte [5] = test: Antioxidant activity in human erythrocytes assessed as protection against AAPH-induced hemolysis at 400 uM preincubated for 20 mins followed by AAPH addition and measured after 2 hrs by spectrophotometric method relative to control; assay type: functional; conditions: time 140 min, 2.333 h
Outline: (§1)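 Erythrocyte hemolysis assay with AAPH as the free-radical initiator, testing 50 and 400 µM. Results are expressed as relative protection of membranes against oxidative damage, each the mean of two independent experiments.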

[6] = Antioxidant activity assessed as AAPH scavenging activity by measuring residual fluorescence at 10 uM measured at 1 min interval for 30 mins by ORAC fluorescein assay relative to control; assay type: functional
Outline: (§2)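 ORAC-FL assay with fluorescein as the probe and AAPH as the peroxyl radical generator. The loss of fluorescence over time was followed, and the result is given as % fluorescence restored at 10 and 50 µM. Each value is the mean of two independent experiments.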

Erythrocyte [7] = test: Antioxidant activity in human erythrocytes assessed as protection against AAPH-induced hemolysis at 50 uM preincubated for 20 mins followed by AAPH addition and measured after 2 hrs by spectrophotometric method relative to control; assay type: functional; conditions: time 140 min, 2.333 h; outline: as §1
[8] = Antioxidant activity assessed as AAPH scavenging activity by measuring residual fluorescence at 50 uM measured at 1 min interval for 30 mins by ORAC fluorescein assay relative to control; assay type: functional; outline: as §2
Shigella flexneri = test: Antibacterial activity against Shigella flexneri; assay type: functional
Klebsiella pneumoniae = test: Antibacterial activity against Klebsiella pneumoniae; assay type: functional
Pseudomonas aeruginosa = test: Antibacterial activity against Pseudomonas aeruginosa; assay type: functional
Escherichia coli = test: Antibacterial activity against Escherichia coli; assay type: functional
Proteus vulgaris = test: Antibacterial activity against Proteus vulgaris; assay type: functional
Citrobacter braakii = test: Antibacterial activity against Citrobacter braakii; assay type: functional
Neisseria gonorrhoeae = test: Antibacterial activity against Neisseria gonorrhoeae; assay type: functional
Serratia marcescens = test: Antibacterial activity against Serratia marcescens; assay type: functional
Staphylococcus aureus = test: Antibacterial activity against Staphylococcus aureus; assay type: functional
[9] = Antioxidant activity assessed as ABTS radical scavenging activity measured after 1 hr by UV-vis spectrophotometric method; assay type: functional
Outline: (§3)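 ABTS cation-radical decolorization was read spectrophotometrically as the fall in absorbance after 1 h. Trolox was the reference. TEAC was taken as the ratio of concentration-response slopes, test/Trolox, and IC50 was also derived. Data are mean ± SEM, n = 3.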

[10] = Antioxidant activity assessed as trolox equivalent of ABTS radical scavenging activity measured after 1 hr by UV-vis spectrophotometric method; assay type: functional; outline: as §3
[11] = system: Trichophyton interdigitale; test: Antifungal activity against Trichophyton mentagrophytes var. interdigitale; assay type: functional
Trichophyton rubrum = test: Antifungal activity against Trichophyton rubrum; assay type: functional
Trichophyton violaceum = test: Antifungal activity against Trichophyton violaceum; assay type: functional
Nannizzia gypsea = test: Antifungal activity against Trichophyton gypseum; assay type: functional
Epidermophyton floccosum = test: Antifungal activity against Epidermophyton floccosum; assay type: functional
Candida albicans = test: Antifungal activity against Candida albicans; assay type: functional
Trichophyton tonsurans = test: Antifungal activity against Trichophyton tonsurans; assay type: functional
Microsporum canis = test: Antifungal activity against Microsporum canis; assay type: functional
[12] = system: Mycobacterium tuberculosis; test: Antitubercular activity against Mycobacterium tuberculosis H37Rv; assay type: functional
Outline: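 Mycobacterium tuberculosis strain H37Rv; minimum inhibitory concentration (MIC) taken as the lowest level needed to inhibit bacterial growth; isoniazid and pyrazinamide served as reference drugs.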

Streptococcus pyogenes = test: Antibacterial activity against Streptococcus pyogenes; assay type: functional
Rattus norvegicus [13] = test: Antiinflammatory activity in rat model of carrageenan-induced paw edema assessed as inhibition of hind paw swelling at 15 mg/kg, ip measured after 5 hrs; assay type: functional, organism-based

Cc1c(N(C)CS(=O)(=O)O)c(=O)n(-c2ccccc2)n1C [METAMIZOLE]
inhibition (Rattus norvegicus [1]): inactive | Activity (Rattus norvegicus [2]): 59.8% | inhibition (Rattus norvegicus [3]): inactive

CC[C@@]1(O)C(=O)OCc2c1cc1n(c2=O)Cc2cc3ccccc3nc2-1 [CAMPTOTHECIN]
IC50 (NHDF; Homo sapiens, NHDF, read-out: IC50): 5.38 µM | selectivity ratio [4]: 3.24 | IC50 (HeLa): 1.66 µM

O=c1c(O)c(-c2ccc(O)c(O)c2)oc2cc(O)cc(O)c12 [QUERCETIN]
fold change (FC) (Erythrocyte [5]): 0.045 | Activity [6]: 87.6% | fold change (FC) (Erythrocyte [7]): 0.023 | Activity [8]: 90%

CN[C@@H]1[C@H](O)[C@H](NC)[C@H]2O[C@@]3(O)C(=O)C[C@@H](C)O[C@H]3O[C@@H]2[C@H]1O [SPECTINOMYCIN]
MIC (Shigella flexneri): 7.8 µg/mL (≈ 23.5 µM) | MIC (Klebsiella pneumoniae): 15.6 µg/mL (≈ 46.9 µM) | MIC (Pseudomonas aeruginosa): 2.5 µg/mL (≈ 7.52 µM) | MIC (Escherichia coli): 15.6 µg/mL (≈ 46.9 µM) | MIC (Proteus vulgaris): 1.25 µg/mL (≈ 3.76 µM) | MIC (Citrobacter braakii): 31.2 µg/mL (≈ 93.9 µM) | MIC (Neisseria gonorrhoeae): 15.6 µg/mL (≈ 46.9 µM) | MIC (Serratia marcescens): 15.6 µg/mL (≈ 46.9 µM) | MIC (Staphylococcus aureus): 31.2 µg/mL (≈ 93.9 µM)

Cc1c(C)c2c(c(C)c1O)CCC(C)(C(=O)O)O2 (configuration not stated) [TROLOX]
IC50 [9]: 20.1 µM | Activity [10]: 1 equiv

CCC(C)n1ncn(-c2ccc(N3CCN(c4ccc(OCC5COC(Cn6cncn6)(c6ccc(Cl)cc6Cl)O5)cc4)CC3)cc2)c1=O (configuration not stated) [ITRACONAZOLE]
MIC [11]: 0.095 µg/mL (≈ 0.135 µM) | MIC (Trichophyton rubrum): 0.06 µg/mL (≈ 0.085 µM) | MIC (Trichophyton violaceum): 0.19 µg/mL (≈ 0.269 µM) | MIC (Nannizzia gypsea): 0.06 µg/mL (≈ 0.085 µM) | MIC (Epidermophyton floccosum): 0.19 µg/mL (≈ 0.269 µM) | MIC (Candida albicans): > 100 µg/mL | MIC (Trichophyton tonsurans): 0.19 µg/mL (≈ 0.269 µM) | MIC (Microsporum canis): > 100 µg/mL

Cl.Nc1c(C(F)(F)F)n[nH]c1-c1ccccc1
IC50 [9]: 41.8 µM | MIC [12]: 6.2 µg/mL | inhibition in vivo at 15 mg/kg (Rattus norvegicus [1]): 44.8% | MIC (Shigella flexneri): > 250 µg/mL | fold change (FC) (Erythrocyte [5]): 0.01 | MIC (Klebsiella pneumoniae): > 250 µg/mL | Activity (Rattus norvegicus [2]): 91.8% | MIC [11]: > 200 µg/mL | MIC (Trichophyton rubrum): > 200 µg/mL | MIC (Trichophyton violaceum): > 200 µg/mL | MIC (Nannizzia gypsea): > 200 µg/mL | MIC (Epidermophyton floccosum): > 200 µg/mL | MIC (Candida albicans): > 200 µg/mL | MIC (Trichophyton tonsurans): > 200 µg/mL | MIC (Pseudomonas aeruginosa): > 250 µg/mL | MIC (Streptococcus pyogenes): > 250 µg/mL | MIC (Escherichia coli): > 250 µg/mL | IC50 (NHDF; nhdf): Not Active | MIC (Proteus vulgaris): > 250 µg/mL | MIC (Citrobacter braakii): > 250 µg/mL | MIC (Neisseria gonorrhoeae): 62.5 µg/mL | selectivity ratio [4]: > 53.8 | IC50 (HeLa): 1.86 µM | MIC (Microsporum canis): > 200 µg/mL | fold change (FC) (Erythrocyte [7]): 1.03 | MIC (Serratia marcescens): > 250 µg/mL | MIC (Staphylococcus aureus): > 250 µg/mL

OC(Cn1cncn1)(Cn1cncn1)c1ccc(F)cc1F [FLUCONAZOLE]
MIC [11]: > 100 µg/mL | MIC (Trichophyton rubrum): 6.25 µg/mL (≈ 20.4 µM) | MIC (Trichophyton violaceum): 100 µg/mL (≈ 327 µM) | MIC (Nannizzia gypsea): 12.5 µg/mL (≈ 40.8 µM) | MIC (Candida albicans): > 100 µg/mL | MIC (Trichophyton tonsurans): > 100 µg/mL | MIC (Microsporum canis): 100 µg/mL (≈ 327 µM)

Cl.Cn1nc(C(F)(F)F)c(N)c1-c1cccs1
MIC [12]: 12.5 µg/mL | MIC (Shigella flexneri): > 250 µg/mL | MIC (Klebsiella pneumoniae): > 250 µg/mL | MIC [11]: 200 µg/mL | MIC (Trichophyton rubrum): > 200 µg/mL | MIC (Trichophyton violaceum): > 200 µg/mL | MIC (Nannizzia gypsea): > 200 µg/mL | MIC (Epidermophyton floccosum): > 200 µg/mL | MIC (Candida albicans): > 200 µg/mL | Activity [10]: 0.1 equiv | MIC (Trichophyton tonsurans): > 200 µg/mL | MIC (Pseudomonas aeruginosa): > 250 µg/mL | MIC (Streptococcus pyogenes): > 250 µg/mL | MIC (Escherichia coli): > 250 µg/mL | IC50 (NHDF; nhdf): Not Active | MIC (Proteus vulgaris): > 250 µg/mL | MIC (Citrobacter braakii): > 250 µg/mL | MIC (Neisseria gonorrhoeae): > 250 µg/mL | selectivity ratio [4]: > 2.05 | Activity (HeLa): Dose-dependent effect | IC50 (HeLa): 48.7 µM | MIC (Microsporum canis): > 200 µg/mL | Activity (Rattus norvegicus [13]): Active | MIC (Serratia marcescens): > 250 µg/mL | MIC (Staphylococcus aureus): > 250 µg/mL

Cc1ccc(-c2[nH]nc(C(F)(F)F)c2N)cc1
IC50 [9]: 13.4 µM | Activity [10]: 1.43 equiv | Activity (Rattus norvegicus [13]): Active

NC(=O)c1cnccn1 [PYRAZINAMIDE]
MIC [12]: 12.5 µg/mL (≈ 102 µM)
